Measured values taken from ChEMBL document CHEMBL2010770, “Dimeric 3,5-bis(benzylidene)-4-piperidones: a novel cluster of tumour-selective cytotoxins possessing multidrug-resistant properties” (Eur J Med Chem, 2012).
Active and inactive are the calls of the source. No cut-off for these calls is given here.

Experiments:
[1] = Cytotoxicity against human HPLF cells after 48 hrs; format: cell-based
How it was run: (§1)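 Cells were exposed to a dose range for 48 h, following a literature method. CC50 was read from the dose–response curve.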

COLO 205 = assay: Cytotoxicity against human COLO205 cells; format: functional, cell-based
How it was run: (§2)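 Human colon cancer and leukaemia line panel. Compounds tested from 10^-4 to 10^-8 M, and IC50 values determined.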

HCC 2998 = assay: Cytotoxicity against human HCC2998 cells; format: functional, cell-based; how it was run: as §2
HCT-116 = assay: Cytotoxicity against human HCT116 cells; format: functional, cell-based; how it was run: as §2
HCT-15 = assay: Cytotoxicity against human HCT15 cells; format: functional, cell-based; how it was run: as §2
HT-29 = assay: Cytotoxicity against human HT-29 cells; format: functional, cell-based; how it was run: as §2
KM12 = assay: Cytotoxicity against human KM12 cells; format: functional, cell-based; how it was run: as §2
SW-620 = assay: Cytotoxicity against human SW620 cells; format: functional, cell-based; how it was run: as §2
HL-60(TB) = assay: Cytotoxicity against human HL-60(TB) cells; format: functional, cell-based; how it was run: as §2
K562 = assay: Cytotoxicity against human K562 cells; format: functional, cell-based; how it was run: as §2
RPMI-8226 = assay: Cytotoxicity against human RPMI8226 cells; format: functional, cell-based; how it was run: as §2
[2] = target: T1, ATP-dependent translocase ABCB1 (Homo sapiens, UniProt P08183); assay: Inhibition of human MDR1-mediated multidrug resistant in mouse L5178Y cells at 4 uM treated 10 mins before rhodamine 123 challenge measured after 20 mins relative to control; format: cell-based
T1 sequence (P08183 whole entry): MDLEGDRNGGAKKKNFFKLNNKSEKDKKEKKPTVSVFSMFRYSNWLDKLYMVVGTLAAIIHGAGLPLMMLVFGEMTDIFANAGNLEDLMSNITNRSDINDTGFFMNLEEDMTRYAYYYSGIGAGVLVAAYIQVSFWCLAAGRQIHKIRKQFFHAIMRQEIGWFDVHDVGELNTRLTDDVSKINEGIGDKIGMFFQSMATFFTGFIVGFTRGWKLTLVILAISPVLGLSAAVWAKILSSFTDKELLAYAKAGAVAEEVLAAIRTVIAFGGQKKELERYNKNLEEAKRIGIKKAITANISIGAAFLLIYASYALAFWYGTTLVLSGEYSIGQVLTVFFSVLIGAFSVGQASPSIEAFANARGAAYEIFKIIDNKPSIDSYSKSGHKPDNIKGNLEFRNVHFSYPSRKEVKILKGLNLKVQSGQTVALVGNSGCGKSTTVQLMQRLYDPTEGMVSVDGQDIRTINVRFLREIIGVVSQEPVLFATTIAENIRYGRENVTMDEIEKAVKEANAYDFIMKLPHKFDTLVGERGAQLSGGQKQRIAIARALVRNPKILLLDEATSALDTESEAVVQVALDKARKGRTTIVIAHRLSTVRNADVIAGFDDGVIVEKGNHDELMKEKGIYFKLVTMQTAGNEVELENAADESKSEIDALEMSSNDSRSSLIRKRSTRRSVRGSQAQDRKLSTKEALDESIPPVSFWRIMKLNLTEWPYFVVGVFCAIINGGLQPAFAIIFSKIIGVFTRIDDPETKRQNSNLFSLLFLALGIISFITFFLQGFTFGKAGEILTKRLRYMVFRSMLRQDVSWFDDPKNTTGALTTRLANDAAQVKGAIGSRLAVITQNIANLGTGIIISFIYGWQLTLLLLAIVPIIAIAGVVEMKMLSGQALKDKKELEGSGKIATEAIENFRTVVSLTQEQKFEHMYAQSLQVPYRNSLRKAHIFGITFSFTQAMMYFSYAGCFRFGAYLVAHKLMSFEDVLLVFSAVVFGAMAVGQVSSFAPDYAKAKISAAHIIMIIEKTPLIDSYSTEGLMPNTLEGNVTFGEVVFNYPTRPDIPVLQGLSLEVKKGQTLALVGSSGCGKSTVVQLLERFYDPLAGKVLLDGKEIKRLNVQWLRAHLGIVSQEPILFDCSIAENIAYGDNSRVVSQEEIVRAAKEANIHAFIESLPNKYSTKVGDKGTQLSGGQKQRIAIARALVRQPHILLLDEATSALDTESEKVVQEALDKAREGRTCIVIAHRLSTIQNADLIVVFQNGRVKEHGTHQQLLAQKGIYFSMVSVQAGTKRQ
How it was run: (§3)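 Compounds in DMSO were added at room temperature to mdr1-transfected and parental L5178Y cells. After 10 min, rhodamine 123 was added, followed by 20 min at 37 °C. Cellular rhodamine fluorescence was measured and expressed as fluorescence activity ratio (FAR); FAR >1 indicates MDR reversal.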

[3] = target: T1, ATP-dependent translocase ABCB1; assay: Inhibition of human MDR1-mediated multidrug resistant in mouse L5178Y cells at 40 uM treated 10 mins before rhodamine 123 challenge measured after 20 mins relative to control; format: cell-based; how it was run: as §3
MOLT-4 = assay: Growth inhibition of human Molt4/C8 cells; format: functional, cell-based
CCRF-CEM = assay: Growth inhibition of human CEM cells; format: functional, cell-based
L1210 = assay: Growth inhibition of mouse L1210 cells; format: functional, cell-based
HSC-2 [4] = assay: Cytotoxicity against human HSC2 cells after 48 hrs; format: functional; conditions: HSC-2, 48 h
How it was run: (§4)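 Human HSC-2, HSC-3, HSC-4 squamous carcinoma and HL-60 promyelocytic leukaemia cells incubated with compound for 48 h. CC50, the concentration killing 50% of cells, read from a dose–response curve.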

HSC-2 [5] = assay: Selectivity index, ratio of CC50 for human normal cells to CC50 for human HSC2 cells; format: functional
HSC-3 [6] = assay: Cytotoxicity against human HSC3 cells after 48 hrs; format: functional; conditions: HSC-3, 48 h; how it was run: as §4
HSC-3 [7] = assay: Selectivity index, ratio of CC50 for human normal cells to CC50 for human HSC3 cells; format: functional
HSC-4 [8] = assay: Cytotoxicity against human HSC4 cells after 48 hrs; format: functional; conditions: HSC-4, 48 h; how it was run: as §4
HSC-4 [9] = assay: Selectivity index, ratio of CC50 for human normal cells to CC50 for human HSC4 cells; format: functional
HL-60 [10] = assay: Cytotoxicity against human HL60 cells after 48 hrs; format: functional; conditions: HL-60, 48 h; how it was run: as §4
HL-60 [11] = assay: Selectivity index, ratio of CC50 for human normal cells to CC50 for human HL60 cells; format: functional
[12] = Cytotoxicity against human HGF cells after 48 hrs; format: cell-based; how it was run: as §1

| Compound | CC50 at 48 h [1] | IC50 (COLO 205) | IC50 (HCC 2998) | IC50 (HCT-116) | IC50 (HCT-15) | IC50 (HT-29) | Ratio [2] | Ratio [3] | growth inhibition (GI) (MOLT-4) | growth inhibition (GI) (CCRF-CEM) | growth inhibition (GI) (L1210) | CC50 (HSC-2 [4]) | Ratio (HSC-2 [5]) | CC50 (HSC-3 [6]) | Ratio (HSC-3 [7]) | CC50 (HSC-4 [8]) | Ratio (HSC-4 [9]) | CC50 (HL-60 [10]) | Ratio (HL-60 [11]) | CC50 at 48 h [12] | other results |
| --- | --- | --- | --- | --- | --- | --- | --- | --- | --- | --- | --- | --- | --- | --- | --- | --- | --- | --- | --- | --- | --- |
| O=C1/C(=C/c2ccccc2)CN(C(=O)CCC(=O)N2C/C(=C\c3ccccc3)C(=O)/C(=C/c3ccccc3)C2)C/C1=C\c1ccccc1 | 16000 nM | 390 nM | 230 nM | 140 nM | 380 nM | 240 nM | 35 | 60 | Active | Active | Active | 99 nM | 92.6 | 230 nM | 39.9 | 240 nM | 38.2 | 410 nM | 22.4 | 10000 nM | IC50 (KM12): 300 nM; IC50 (SW-620): 260 nM; IC50 (HL-60(TB)): 270 nM; IC50 (K562): 220 nM; IC50 (RPMI-8226): 60 nM |
| N[C@@H](Cc1ccc(N(CCCl)CCCl)cc1)C(=O)O [MELPHALAN] | – | – | – | – | – | – | – | – | – | – | – | 8700 nM | 24.1 | 25000 nM | 8.4 | 32000 nM | 6.56 | 1400 nM | 150 | – | – |
| O=C1/C(=C/c2ccccc2)CN(C(=O)/C=C/C=C/C(=O)N2C/C(=C\c3ccccc3)C(=O)/C(=C/c3ccccc3)C2)C/C1=C\c1ccccc1 | 47000 nM | – | – | – | – | – | 48.6 | 44.3 | Active | Active | Active | 2600 nM | 13.5 | 8500 nM | 4.12 | 6400 nM | 5.47 | 7400 nM | 4.73 | 39000 nM | – |
| O=C1/C(=C/c2ccccc2)CN(C(=O)C#CC(=O)N2C/C(=C\c3ccccc3)C(=O)/C(=C/c3ccccc3)C2)C/C1=C\c1ccccc1 | 13000 nM | 250 nM | 410 nM | 120 nM | 390 nM | 200 nM | 42 | 45.7 | Active | Active | Active | 190 nM | 41.4 | 490 nM | 16.1 | 930 nM | 8.46 | 870 nM | 9.05 | 8500 nM | IC50 (KM12): 280 nM; IC50 (SW-620): 200 nM; IC50 (HL-60(TB)): 250 nM; IC50 (K562): 300 nM; IC50 (RPMI-8226): 80 nM |
| O=C1/C(=C/c2ccccc2)CN(C(=O)/C=C/C(=O)N2C/C(=C\c3ccccc3)C(=O)/C(=C/c3ccccc3)C2)C/C1=C\c1ccccc1 | 22000 nM | 560 nM | 220 nM | 130 nM | 830 nM | 250 nM | 37.2 | 52.9 | Active | Active | Active | 78 nM | 191 | 620 nM | 24 | 580 nM | 25.7 | 1200 nM | 12.4 | 17000 nM | IC50 (KM12): 210 nM; IC50 (SW-620): 220 nM; IC50 (HL-60(TB)): 450 nM; IC50 (K562): 320 nM; IC50 (RPMI-8226): 50 nM |
